An excerpt weighted towards active compounds, which were near 11% of everything screened.
M1 antag – antagonists of rat M1 muscarinic receptor | 3.4% of 64,000 active | P08482 | CHO-M1 cells, Fluo-4 calcium, ACh EC80 antagonist mode; active compounds read low | AID 628 | B-score at 10 µM;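 active = calcium fluorescence response, raw or row-and-column corrected B-score, differing from the plate sample mean either way at a set confidence level, mostly lower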
Htt clearance – mutant huntingtin protein clearance | HeLa Exon1htt(103Q)mCFP, aggregate imaging; zero = plate's median compound well | inhibition, % at 1.5 µM | 0.42% of 47,000 active;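 active = inhibition of aggregate fluorescence above about 70%, also judged a hit by eye on the cell image, limit read from the data, passing the limit was not always enough; inconclusive = no rule stated for this call; inactive = not judged a hit on image review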;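 note: cells exposed to compound for three days before fixation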
D1 allo mod – D1 dopamine receptor (human) allosteric modulation; P21728; HEK293 D1, CRE-luciferase, dopamine EC30 potentiation; actives deviate in either direction; AID 641; B-score at 10 µM; 5.9% of 58,000 active;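 active = luminescence count or its row- and column-corrected plate score outside the 99.7% band of the plate's sample wells, on either side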
RORA act – activates the human nuclear receptor RORA. 1.5% of 65,000 active. activation, % at 10 µM. CHO-K1 Gal4-RORA LBD luciferase reporter, luminescence; percent increase over mock-subtracted basal signal. AID 560;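 active = activation above the mean of all tested compounds plus 3 SD, cut at about 49% in these data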
M1 agonist – M1 muscarinic receptor agonism; AID 626; CHO-M1 cells, Fluo-4 calcium fluorescence, agonist mode; active compounds read high; 3% of 64,000 active; B-score at 10 µM;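 active = fluorescence rise, raw or as B-score row- and column-corrected plate score, outside the 99.7% band of its plate's samples, either direction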
SF-1 act – activates the human nuclear receptor SF-1; Q13285; CHO-K1 Gal4-SF-1 LBD luciferase reporter; % increase over DMSO SF-1-specific signal; activation, % at 10 µM; 1.9% of 65,000 active; AID 522;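 active = activation above the mean activation of all tested compounds plus 3 SD, cut at about 50% in these data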
Target sequence (Q13285 whole entry, looked up, the tested form may be a part): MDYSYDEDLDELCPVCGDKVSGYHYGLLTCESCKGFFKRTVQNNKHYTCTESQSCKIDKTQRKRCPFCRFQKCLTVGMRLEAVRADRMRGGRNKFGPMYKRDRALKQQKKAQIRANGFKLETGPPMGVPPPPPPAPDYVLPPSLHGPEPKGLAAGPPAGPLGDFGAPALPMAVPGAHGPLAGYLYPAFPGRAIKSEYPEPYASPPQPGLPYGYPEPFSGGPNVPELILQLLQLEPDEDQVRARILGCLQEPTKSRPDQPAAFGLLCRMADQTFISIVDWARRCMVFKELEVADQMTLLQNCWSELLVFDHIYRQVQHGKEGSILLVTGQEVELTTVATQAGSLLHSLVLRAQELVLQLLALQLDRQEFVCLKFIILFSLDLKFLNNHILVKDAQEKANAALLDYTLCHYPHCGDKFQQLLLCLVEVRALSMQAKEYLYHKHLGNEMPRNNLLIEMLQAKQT
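material = CHO-K1 cells with Gal4–hSF-1 LBD chimera plus Gal4-driven luciferase | compound = 10 µM single point, 1% DMSO | incubation = 20 h compound exposure at 37 °C after 1 h cell settling | measured by = SteadyLite luciferase luminescence | evaluation = percent activation relative to DMSO median and mock-transfected background | control set = DMSO negative control and −SF1 background wells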
M1 ag confirm – confirmation of rat M1 muscarinic receptor agonists | shares compounds with M1 agonist | CHO-M1 cells, Fluo-4 calcium fluorescence, agonist mode; actives lie on both sides | fluorescence change (max-min) at 10 µM | 19% of 1,700 active;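 active = fluorescence change differs from the solvent-only DMSO control mean at a set confidence level in both duplicate runs; inconclusive = differs from solvent-only control mean in just one of two runs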;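 note: an EC20 dose of acetylcholine follows compound addition during the same imaging run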
M4 agonist ctr – activates rat M4 receptor in counter-screen for M1 agonists; shares compounds with M1 agonist; 9% of 1,700 active; CHO M4/Gqi5 cells, Fluo-4 calcium fluorescence, agonist mode; actives lie on both sides; fluorescence change (max-min) at 10 µM;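 active = fluorescence change differing from the plate's solvent-only control wells at 99.7% confidence in both duplicates, whether higher or lower; inconclusive = differs from solvent controls in only one of two duplicates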
Large screens that a line does not name were inactive (follow-up assays come after a bar, where shown).

Cc1noc(C)c1COc1ccc(C(=O)NCc2ccccn2)cc1	none (no result: Htt clearance)
COCCN1C(=O)C(CC(=O)Nc2ccc(C(C)=O)cc2)SC1=Nc1ccccc1 (centres undefined)	M1 agonist 3.9 | M1 ag confirm inconclusive | M4 agonist ctr inactive
CC(=O)Nc1ccc(OCC(O)CN2CCN(c3ccc(C)c(Cl)c3)CC2)cc1 (centres undefined)	D1 allo mod -2.6, M1 agonist 1.89 (no result: Htt clearance) | M1 ag confirm inactive | M4 agonist ctr inactive
O=C(Nc1ccc(S(=O)(=O)N2CCc3ccccc3C2)cc1)C1CCCO1 (centres undefined)	none (no result: Htt clearance)
Cc1nn(C(C)C(=O)O)c2ccccc12 (centres undefined)	none (no result: Htt clearance)
CCCOC(=O)CSc1nc(N)c(C#N)c(CC)c1C#N	none (no result: Htt clearance)
CC1CN(c2nc3ccccc3nc2C(C#N)C(=O)NC2CCCCC2)CC(C)O1 (centres undefined)	M1 agonist 40.6 (no result: Htt clearance) | M1 ag confirm -31.3 | M4 agonist ctr inactive
CCCn1nc(C(=O)Nc2cccc(C(=O)OC)c2)c2ccccc2c1=O	M1 agonist 5.7 (no result: Htt clearance) | M1 ag confirm inactive | M4 agonist ctr inactive
COCCOC(=O)C1=C(C)NC(=O)NC1c1cn(-c2ccccc2)nc1-c1cccs1 (centres undefined)	M1 antag -2.1, M1 agonist 11 (no result: Htt clearance, D1 allo mod) | M1 ag confirm inconclusive | M4 agonist ctr inactive
O=C(NCCCCc1ccccc1)C12CN(Cc3ccccc3)CC1C(c1ccc([N+](=O)[O-])cc1)=NO2 (centres undefined)	none (no result: M1 antag, D1 allo mod, RORA act, M1 agonist, SF-1 act)
COc1ccc(CCNC(=O)C2CCN(S(=O)(=O)c3cnc[nH]3)CC2)cc1OC	none (no result: Htt clearance)
Cc1sc2nc(CN3CCOCC3)nc(Oc3ccc(NC(=O)c4ccco4)cc3)c2c1C	none
Clc1ccccc1OCCCCn1ccnc1	none
Cc1cc(Br)c2[nH]c3c(c2c1)CCCC3=O	none (no result: M1 antag, D1 allo mod, RORA act, M1 agonist, SF-1 act)
CCCS(=O)(=O)N1CCN(CC2CC3C=CC2C3)CC1 (centres undefined)	M1 agonist 3.07 | M1 ag confirm inactive | M4 agonist ctr inconclusive
CCOc1ccccc1C1NC(=O)NC(C)=C1C(=O)OC1CCCC1C (centres undefined)	none (no result: Htt clearance)
COc1ccc(Cn2c(=O)oc3ccc(C)cc32)cc1OC	M1 agonist 13 | M1 ag confirm inactive | M4 agonist ctr inactive
COc1ccc(CC(=O)Nc2cccc(-c3nnc(-c4cccc(C)c4)o3)c2)cc1OC	M1 antag -7.3, D1 allo mod -2.7, M1 agonist 6.6 (no result: Htt clearance) | M1 ag confirm inactive | M4 agonist ctr inconclusive
Cc1cc(C)nc(SCC(=O)N2CCC(C(N)=O)CC2)n1	M1 agonist 2.7 (no result: Htt clearance) | M1 ag confirm inconclusive | M4 agonist ctr inactive
COc1ccc2[nH]c(=O)c(CN(CC3CCCO3)C(=O)Nc3ccc(F)cc3)cc2c1 (centres undefined)	M1 antag -4.3, M1 agonist 11 | M1 ag confirm inactive | M4 agonist ctr inactive
CCN1CCN(S(=O)(=O)c2ccc(S(=O)(=O)N(CC)Cc3ccccc3)cc2)CC1	none (no result: Htt clearance)
COc1ccccc1N1CCN(Cc2nc(N)nc(Nc3ccc(C)c(Cl)c3)n2)CC1	M1 agonist 3.34 (no result: Htt clearance) | M1 ag confirm inconclusive | M4 agonist ctr inconclusive
CN(C)c1ccc(/C=C/c2cc[n+]([O-])cc2)cc1	M1 agonist 247 | M1 ag confirm 876 | M4 agonist ctr 895
Cc1oc(-c2ccc3c(c2)OCCO3)cc1C(=O)NC(CCC(=O)O)C(=O)O (centres undefined)	none
CCn1c(=O)c2c(nc(SCC(=O)NCC3CCCO3)n2C)n(C)c1=O (centres undefined)	none
CCOc1cccc(C2c3c(oc4cc(C)c(C)cc4c3=O)C(=O)N2CCCN(C)C)c1 (centres undefined)	none (no result: Htt clearance)
CN1C(=O)CC(Sc2ncccc2C(=O)O)C1=O (centres undefined)	none (no result: M1 antag, D1 allo mod, RORA act, M1 agonist, SF-1 act)
Cc1ccc(CN2C(=O)CCC2C(=O)NCc2ccco2)cc1 (centres undefined)	none
COc1cc2nc(NCC3CCCO3)n3nc(-c4cccnc4)nc3c2cc1OC (centres undefined)	M1 antag -3.9, M1 agonist 2.9 | M1 ag confirm inconclusive | M4 agonist ctr inactive
CCN=C1SC(C(=O)Nc2cccc(OCC)c2)CC(=O)N1CC (centres undefined)	M1 agonist 7.6 (no result: Htt clearance) | M1 ag confirm inactive | M4 agonist ctr inactive
O=C(CCCn1c(=O)[nH]c2cc(Cl)ccc2c1=O)NCCCN1CCCC1=O	none (no result: Htt clearance)
CCOC(=O)c1sc(NC(=O)CSc2nccc(C)n2)c(C#N)c1C	none (no result: M1 antag, D1 allo mod, RORA act, M1 agonist, SF-1 act)
COc1ccc(CCNc2nc(C)nc3c2oc2ccccc23)cc1OC	M1 antag -2.31, M1 agonist 17.6 (no result: Htt clearance, D1 allo mod) | M1 ag confirm inactive | M4 agonist ctr inconclusive
COC(=O)c1ccccc1NC(=O)Cn1cnc2cc(C)c(C)cc21	M1 agonist -2.8 | M1 ag confirm inactive | M4 agonist ctr inactive
CCN(CC)S(=O)(=O)c1ccc(C(=O)OCn2nnc3ccccc3c2=O)cc1	M1 agonist 6.24 | M1 ag confirm inactive | M4 agonist ctr inconclusive
CCn1ncc(C2=NOC(C(=O)Nc3cccc(C(C)=O)c3)C2)c1C (centres undefined)	none (no result: Htt clearance)
O=C(NC1CCCCCC1)c1cc2n(n1)C(C(F)(F)F)CC(c1ccco1)N2 (centres undefined)	none
CC(=O)N1CCc2c(sc(NC(=O)C3CC3)c2-c2nc3ccccc3s2)C1	M1 agonist 6.1 (no result: Htt clearance) | M1 ag confirm inactive | M4 agonist ctr inconclusive
COc1cccc(N2CCN(Cc3nc(N)nc(Nc4ccccc4)n3)CC2)c1	M1 agonist 6.27 | M1 ag confirm inactive | M4 agonist ctr inactive
O=c1ccc(Oc2nc(N3CCCCC3)nc(N3CCCCC3)n2)n[nH]1	none (no result: Htt clearance)
COc1ccc(-c2cc(C(F)(F)F)nc(N3CCCCCC3)n2)cc1	M1 agonist 4.6 (no result: D1 allo mod) | M1 ag confirm inactive | M4 agonist ctr inconclusive
CCOC(=O)c1ccc(N2C(=O)CC(SCC(N)C(=O)OCC)C2=O)cc1 (centres undefined)	none (no result: Htt clearance)
Cn1c(=O)c2c(SCC(=O)N3CCCc4ccccc43)nc(C3CC3)nc2n(C)c1=O	M1 antag -2.6, M1 agonist 3.8 (no result: Htt clearance) | M1 ag confirm -28 | M4 agonist ctr inconclusive
CCOCC(=O)Nc1cc(-c2cn3cccnc3n2)ccc1C	none (no result: Htt clearance)
Cc1c(C(=O)Nc2cccc3cccnc23)oc2ccccc12	none (no result: Htt clearance)
CC(C)C(=O)Nc1cc(=O)[nH]c2ncnn12	none
COc1ccc(-c2nn3c(-c4ccncc4)nnc3s2)cc1OC	none (no result: Htt clearance)

Screens as filed in PubChem BioAssay.
